Source: paper PMC3195516 (Synthesis, 2010)
Where two headings read alike, the source gives them in different places.

Columns and labels:
[1] = tested on: L1210 cells; test: L1210 cell growth inhibition; format: cell-based, Murine
Summary of the method: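 L1210 cells were kept in logarithmic-phase suspension in RPMI-1640 with 10% fetal bovine serum, 2% HEPES-MOPS buffer, 1 mM L-glutamine and 1 mM aminoguanidine at 37 °C under 5% CO₂. Cultures at 0.5–1.0 × 10⁵ cells/mL were treated, reseeded and incubated, then counted. IC50 is the concentration that reduces growth to 50% of control after the set exposure.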

[2] = tested on: L1210 cells; conditions: cultured L1210 cells; cited from earlier work
[3] = Mus musculus, L1210, 48 h, read-out: IC50 (µM) 48 h
[4] = Mus musculus, L1210, 96 h, read-out: IC50 (µM) 96 h
[5] = read-out: IC50 (µM) 48 h, L1210 cells, 48 h exposure
[6] = read-out: IC50 (µM) 96 h, L1210 cells, 96 h exposure

Row | IC50 [1, 3] [µM] | IC50 [1, 4] [µM] | IC50 [1, 5] [µM] | IC50 [1, 6] [µM] | Structure (SMILES) | intracellular concentration of compound [2]
1 | 40 | 40 |  |  | C[C@]1(C(=O)O)CSC(c2ccc(OCCCCNCCCNCCCN)cc2O)=N1 [NSPD-(S)-4′-(HO)-DADFT (4), (S)-4,5-dihydro-2-[2-hydroxy-4-(12-amino-5,9-diazadodecyloxy)phenyl]-4-methyl-4-thiazolecarboxylic acid] | 
2 |  |  | 1.8 | 2.1 | CCOC(=O)[C@@]1(C)CSC(c2ccc(OC(=O)c3ccc(CNCCCNCCCN)cc3)cc2O)=N1 [NSPDBn-(S)-4′-(HO)-DADFT-EE (7), ethyl (S)-4,5-dihydro-2-[2-hydroxy-4-[4-(9-amino-2,6-diazanonyl)benzoyloxy]]-4-methyl-4-thiazolecarboxylate] | 
3 | 0.2 | 0.2 |  |  | Cc1c(O)c(=O)ccn1CCCNCCCCNCCCN [L1-SPM-conjugate (3), 1-(12-amino-4,9-diazadodecyl)-2-methyl-3-hydroxy-4(1H)-pyridinone] | 390 µM
4 | 46 | 55 |  |  | Cc1c(O)c(=O)ccn1C [L1 (2), 1,2-dimethyl-3-hydroxypyridin-4-one, reference compound] | ~ 1 µM

The remaining lines, values behind:

Row | Structure (SMILES) | IC50 [1, 3] [µM] | IC50 [1, 4] [µM] | IC50 [1, 5] [µM] | IC50 [1, 6] [µM] | intracellular concentration of compound [2]
5 | C[C@]1(C(=O)O)CSC(c2ccc(O)cc2O)=N1 [(S)-4′-(HO)-DADFT (6), (S)-2-(2,4-dihydroxyphenyl)-4,5-dihydro-4-methyl-4-thiazolecarboxylic acid] | 19 | 20 |  |  | 
6 | CCNCCCNCCCNCCCNCC [DENSPM (1), reference compound] |  |  | 20 | 2 | 
